Experimental data collected from several papers.
Protocols differ between the studies behind these lines.
IGF1R: Insulin-like growth factor 1 receptor (IGF1R, Homo sapiens, UniProt P08069)

SMILES	target	assay	setting	quantity	value
Cc1cc(NC(=O)c2cccc3cc(-c4cccc5[nH]nc(N)c45)ccc23)ccc1F	Insulin-like growth factor 1 receptor, phosphorylated (IGF1R, Homo sapiens, UniProt P08069)	enzyme activity, inhibitor	0.1 µM	activity vs control	100%
CS(=O)(=O)Nc1cccc(-c2csc(NC(=O)CSc3nc4nccnc4c(=O)n3CCc3ccccc3)n2)c1	IGF1R	enzyme activity, inhibitor	10 µM	inhibition	5%
Cc1ccc(C(=O)Nc2ccc(CN3CCN(C)CC3)c(C(F)(F)F)c2)cc1C#Cc1cnc2cccnn12	IGF1R	cell-free assay	23.5 nM	remaining signal	84%
Cc1ccc(NC(=O)c2ccc(C)c(C(F)(F)F)c2)cc1C#Cc1nn(C2CCC(O)CC2)c2ncnc(N)c12 (stereo not drawn)	IGF1R	cell-free assay	10 µM	remaining signal	66%
CNCc1ccc(-c2cc(-c3nc(-c4ccc(S(=O)(=O)C(C)C)cc4)cnc3N)on2)cc1	IGF1R	enzyme activity, inhibitor	2 µM	inhibition	2%
CCN(CC)CCNC(=O)c1c(C)[nH]c(/C=C2\C(=O)Nc3ccc(F)cc32)c1C	IGF1R	enzyme activity, inhibitor	10 µM	inhibition	81%
CN1CC(Oc2cnc(C#N)cc2-c2ccn3nc(NC(=O)C4CC4)cc3c2)C1	IGF1R	enzyme activity, inhibitor	1 µM	inhibition	9%
COc1cc2ncnc(Nc3ccc(Oc4ccccc4)cc3C)c2cc1OC	IGF1R	enzyme activity, inhibitor	1 µM	inhibition	1%
C=CC(=O)Nc1cc(Nc2nccc(Nc3cc(Cl)c(F)cc3C(C)(C)O)n2)c(OC)cc1N1CC[C@@H](N(C)C)C1	IGF1R	enzyme activity, inhibitor	1 µM	inhibition	35%
CN(C)C(=O)Cn1cc(-c2nc(C3(c4ccc(-c5cnc(N)nc5)cc4)CC3)no2)cn1	IGF1R	cell-free assay, competition with immobilised ligand	1 µM	remaining binding	85%
COc1cc2nccc(Oc3ccc(NC(=O)c4c5n(n(-c6ccc(F)cc6)c4=O)CCCC5)cc3)c2cc1OC	IGF1R	enzyme activity, inhibitor	0.1 µM	inhibition	16%
CN(C(=O)c1ccccc1)c1cc(N(C)c2ccc3c(c2)CCc2ccc(C(=O)NCCN4CCOCC4)cc2C3=O)ccc1F	IGF1R	cell-free assay, competition with immobilised ligand	1 µM	remaining binding	90%
CNc1cccc2cc(C(=O)Nc3ccc(C(=O)O)cc3)c(=O)[nH]c12	IGF1R	enzyme activity, inhibitor	10 µM	inhibition	5.2%
O=C(NCc1ncc(C(F)(F)F)cc1Cl)c1ccc2c(c1)C1(CCS(=O)(=O)CC1)[C@@H](C1CC1)N2S(=O)(=O)c1ccc(F)cc1	IGF1R	cell-free assay, competition with immobilised ligand	1 µM	remaining binding	88%
O=C1NC(=O)c2cc(Nc3ccc(F)cc3)c(Nc3ccc(F)cc3)cc21	IGF1R	cell-free assay	0.5 µM	remaining signal	102%
Cc1nccc(COC(=O)N2C[C@@H]3[C@@H](CNC(=O)c4ccc5[nH]nnc5c4)[C@@H]3C2)n1	IGF1R	cell-free assay, competition with immobilised ligand	1 µM	remaining binding	93%
CC/C(=N\NC(=O)NCc1cccc(O)c1)c1ccc(O)c(C)c1O	IGF1R	enzyme activity, inhibitor	0.1 µM	inhibition	3%
CCS(=O)(=O)c1cc2cc(C[C@@](O)(CC(C)(C)c3ccc(F)cc3C(N)=O)C(F)(F)F)[nH]c2cn1	IGF1R	cell-free assay, competition with immobilised ligand	1 µM	remaining binding	100%
COc1ccc(Cl)cc1NC(=O)Nc1cc(C)nc2ccccc12	IGF1R	cell-free assay	0.5 µM	remaining signal	94.9%
Nc1c(C(=O)NCc2ccc(C(=O)NCCCC3CCCCC3)cc2)cnn1-c1ccccc1	IGF1R	cell-free assay, competition with immobilised ligand	0.1 µM	remaining binding	98%
Cc1ccc(C(=O)NCc2ccsc2)cc1C#Cc1cn(C(C)C)c2ncnc(N)c12	IGF1R	enzyme activity, inhibitor	1 µM	activity vs control	75%
